From ChEMBL document CHEMBL4825669, “Synthesis, Molecular Pharmacology, and Structure-Activity Relationships of 3-(Indanoyl)indoles as Selective Cannabinoid Type 2 Receptor Antagonists” (J Med Chem, 2021)

Assays:
[1] = biological target: T1, Cannabinoid receptor 1 (Homo sapiens, UniProt P21554); assay: Displacement of [3H]-CP55940 from human CB1 receptor expressed in CHO cells at 1 uM incubated for 90 mins by liquid scintillation spectrophotometry relative to control; type: cell-based
Outline: (§1)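 Membrane protein was 100 μg for CHO-hCB1 and 50 μg for CHO-hCB2. Incubation 90 min at room temperature. Nonspecific binding set with 10 μM WIN-55,212-2. Stopped by GF/B filtration with three ice-cold washes, then liquid scintillation counting.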

[2] = biological target: T2, Cannabinoid receptor 2 (Homo sapiens, UniProt P34972); assay: Displacement of [3H]-CP55940 from human CB2 receptor expressed in CHO cells at 1 uM incubated for 90 mins by liquid scintillation spectrophotometry relative to control; type: cell-based; outline: as §1
T2 sequence (P34972 whole entry): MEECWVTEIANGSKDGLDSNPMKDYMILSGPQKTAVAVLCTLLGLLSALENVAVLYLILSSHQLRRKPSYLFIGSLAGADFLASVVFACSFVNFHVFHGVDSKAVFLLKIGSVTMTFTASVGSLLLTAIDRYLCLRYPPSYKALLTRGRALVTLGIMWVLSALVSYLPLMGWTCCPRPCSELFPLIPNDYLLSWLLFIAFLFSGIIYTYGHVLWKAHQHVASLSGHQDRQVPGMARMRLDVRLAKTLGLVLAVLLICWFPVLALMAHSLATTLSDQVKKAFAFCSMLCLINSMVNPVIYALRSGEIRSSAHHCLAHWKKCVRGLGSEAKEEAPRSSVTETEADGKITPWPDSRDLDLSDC

[3] = biological target: T2, Cannabinoid receptor 2; assay: Antagonist activity at human CB2 receptor expressed in CHO cell membrane assessed as stimulation of [35S]GTPgammaS binding at 10 uM by liquid scintillation spectrophotometry; type: functional, cell membranes; set-up: scale not given: the % may be the effect or the level left
Outline: (§2)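 CHO cell membranes expressing hCB2, 25 or 50 µg protein, incubated in triplicate with 0.1 nM [35S]GTPγS. Buffer: 20 mM HEPES, 100 mM NaCl, 10 mM MgCl2, 0.05% BSA, 20 units/L adenosine deaminase. Reaction 30 min at 30 °C, stopped by filtration on GF/B with ice-cold washes, counted by liquid scintillation. Nonspecific binding set with 10 μM unlabelled GTPγS.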

[4] = biological target: T2, Cannabinoid receptor 2; assay: Displacement of [3H]-CP55940 from human CB2 receptor expressed in CHO cells incubated for 90 mins by liquid scintillation spectrophotometry relative to control; type: cell-based; outline: as §1
[5] = biological target: T1, Cannabinoid receptor 1; assay: Displacement of [3H]-CP55940 from human CB1 receptor expressed in CHO cells incubated for 90 mins by liquid scintillation spectrophotometry relative to control; type: cell-based; outline: as §1
[6] = biological target: T1, Cannabinoid receptor 1; assay: Binding affinity to human CB1 receptor assessed as free binding energy; type: cell-based; details: CHO, filed as antagonist
[7] = biological target: T2, Cannabinoid receptor 2; assay: Binding affinity to human CB2 receptor assessed as free binding energy; type: cell-based; details: CHO, filed as antagonist
[8] = biological target: T2, Cannabinoid receptor 2; assay: Antagonist activity at human CB2 receptor expressed in CHO cell membrane assessed as reduction in CP55940-induced [35S]GTPgammaS binding by liquid scintillation spectrophotometry; type: functional, cell membranes; outline: as §2
[9] = tested on: CHO; assay: Selectivity index, ratio of Ki for human CB1 receptor expressed in CHO cells to Ki for human CB2 receptor expressed in CHO cells; type: cell-based

T1 sequence (P21554 whole entry): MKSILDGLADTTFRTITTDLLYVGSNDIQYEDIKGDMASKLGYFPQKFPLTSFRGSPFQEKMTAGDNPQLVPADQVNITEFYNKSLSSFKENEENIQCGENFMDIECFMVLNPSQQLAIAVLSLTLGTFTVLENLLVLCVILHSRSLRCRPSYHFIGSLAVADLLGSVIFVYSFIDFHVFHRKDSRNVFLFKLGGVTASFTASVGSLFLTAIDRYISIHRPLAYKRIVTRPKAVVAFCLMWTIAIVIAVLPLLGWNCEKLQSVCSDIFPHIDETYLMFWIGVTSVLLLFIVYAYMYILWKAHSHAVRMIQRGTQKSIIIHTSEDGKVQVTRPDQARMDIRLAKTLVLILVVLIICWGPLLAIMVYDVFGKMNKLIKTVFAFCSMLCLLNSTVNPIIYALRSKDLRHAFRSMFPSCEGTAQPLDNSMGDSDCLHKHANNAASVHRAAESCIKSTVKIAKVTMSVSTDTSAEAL

SMILES | Activity [1] | Activity ([1]; filed as antagonist) | Activity ([2]; filed as antagonist) | Activity ([3]; filed as antagonist) | other results
CCOC(=O)Cn1cc(C(=O)c2ccc3c(c2)CC(C)(C)C3)c2ccccc21 | 19.4% |  |  |  | Activity [2]: 18%
CC/C=C/Cn1cc(C(=O)c2ccc3c(c2)CC(C)(C)C3)c2ccccc21 |  | 84.2% | 86.9% | 81% | 
CC/C=C\Cn1c(C)c(C(=O)c2ccc3c(c2)CC(C)(C)C3)c2ccccc21 | 43% |  | 82.9% |  | 
CCCCCCn1c(C)c(C(=O)c2ccc3c(c2)CC(C)(C)C3)c2ccccc21 | 26.2% |  | 55% |  | 
CCCCCCn1cc(C(=O)c2ccc3c(c2)CC(C)(C)C3)c2ccccc21 |  | 79.1% | 83.6% | 102% | 
CC/C=C\Cn1cc(C(=O)c2ccc3c(c2)CC(C)(C)C3)c2ccccc21 |  | 60.7% | 86.4% | 106% | 
CC/C=C/Cn1c(C)c(C(=O)c2ccc3c(c2)CC(C)(C)C3)c2ccccc21 | 35.1% |  | 73.7% |  | 
C#CCCCn1c(C)c(C(=O)c2ccc3c(c2)CC(C)(C)C3)c2ccccc21 | 41.9% |  | 93.1% | 121% | Ki [4]: 62.5 nM; Ki [5]: 1900 nM; deltaG [6]: -7.85 °C; deltaG [7]: -9.89
CC1(C)Cc2ccc(C(=O)c3cn(Cc4ccccc4)c4ccccc34)cc2C1 |  | 69.2% | 84.6% | 87% | 
CCCn1c(C)c(C(=O)c2ccc3c(c2)CC(C)(C)C3)c2ccccc21 | 44.4% |  | 73.9% |  | 
C#CCn1c(C)c(C(=O)c2ccc3c(c2)CC(C)(C)C3)c2ccccc21 |  | 51.9% | 63% |  | 
CC1(C)Cc2ccc(C(=O)c3c[nH]c4ccccc34)cc2C1 | 9.4% |  |  |  | Activity [2]: 22.2%
CCCCCn1cc(C(=O)c2ccc3c(c2)CC(C)(C)C3)c2ccccc21 |  | 93.4% | 99.8% | 108% | IC50 [8]: 1800 nM; Kb ([8]; filed as antagonist): 9.7 nM; Ki [4]: 4.9 nM; Selectivity Index [9]: 7.9; Ki [5]: 38.8 nM; deltaG [6]: -10.2 kcal/mol; deltaG [7]: -11.5 kcal/mol
C=CCn1cc(C(=O)c2ccc3c(c2)CC(C)(C)C3)c2ccccc21 | 16% |  | 60.6% |  | 
C=CCCCn1c(C)c(C(=O)c2ccc3c(c2)CC(C)(C)C3)c2ccccc21 | 38.6% |  | 86.4% |  | 
CCCn1cc(C(=O)c2ccc3c(c2)CC(C)(C)C3)c2ccccc21 | 47.4% |  | 90.5% | 99% | Ki [4]: 130 nM; Selectivity Index [9]: 19.7; Ki [5]: 2560 nM; deltaG [6]: -7.68 kcal/mol; deltaG [7]: -9.45 kcal/mol

SMILES | Activity [1] | Activity ([1]; filed as antagonist) | Activity ([2]; filed as antagonist) | Activity ([3]; filed as antagonist) | other results
Cc1c(C(=O)c2ccc3c(c2)CC(C)(C)C3)c2ccccc2n1Cc1ccc(F)cc1 | 38.4% |  |  |  | Activity [2]: 48.8%
CCCCn1cc(C(=O)c2ccc3c(c2)CC(C)(C)C3)c2ccccc21 |  | 82.7% | 92.9% | 102% | 
CCC#CCn1cc(C(=O)c2ccc3c(c2)CC(C)(C)C3)c2ccccc21 |  | 55.6% | 65.9% |  | 
CC(C)Cn1cc(C(=O)c2ccc3c(c2)CC(C)(C)C3)c2ccccc21 |  | 422% | 83.1% |  | 
C=CCCCn1cc(C(=O)c2ccc3c(c2)CC(C)(C)C3)c2ccccc21 |  | 80% | 95.2% | 92% | Ki [4]: 15.6 nM; Ki [5]: 152 nM; deltaG [6]: -9.36 °C; deltaG [7]: -10.7
CCCCCn1c(C)c(C(=O)c2ccc3c(c2)CC(C)(C)C3)c2ccccc21 |  | 53.8% | 83.6% |  | 
CCCCn1c(C)c(C(=O)c2ccc3c(c2)CC(C)(C)C3)c2ccccc21 | 43.5% |  | 85.4% |  | 
CCCCCn1cc(C(=O)c2cccc3c2CC(C)(C)C3)c2ccccc21 |  | 85.7% | 94.1% | 134% | Ki [4]: 1.36 nM; Selectivity Index [9]: 1.1; Ki [5]: 1.46 nM; deltaG [6]: -12.1 kcal/mol; deltaG [7]: -12.2 kcal/mol
C#CCn1cc(C(=O)c2ccc3c(c2)CC(C)(C)C3)c2ccccc21 | 33.4% |  | 56% |  | 
CCCCCn1cc(C(=O)c2cccc3ccccc23)c2ccccc21 |  |  |  |  | Ki [4]: 2.94 nM; Selectivity Index [9]: 3.1; Ki [5]: 9 nM
CC1(C)Cc2ccc(C(=O)c3cn(Cc4ccc(F)cc4)c4ccccc34)cc2C1 |  | 88% | 92.3% | 90% | 
C#CCCCn1cc(C(=O)c2ccc3c(c2)CC(C)(C)C3)c2ccccc21 |  | 71% | 92.8% | 96% | Ki [4]: 24 nM; Ki [5]: 325 nM; deltaG [6]: -8.91 °C; deltaG [7]: -10.5
Cn1cc(C(=O)c2ccc3c(c2)CC(C)(C)C3)c2ccccc21 | 10.8% |  |  |  | Activity [2]: 23.9%
CCC#CCn1c(C)c(C(=O)c2ccc3c(c2)CC(C)(C)C3)c2ccccc21 | 16.4% |  |  |  | Activity [2]: 30.2%
Cc1c(C(=O)c2ccc3c(c2)CC(C)(C)C3)c2ccccc2n1Cc1ccccc1 | 18.1% |  | 51.2% |  | 
COc1ccc(C(=O)c2c(C)n(CCN3CCOCC3)c3cc(I)ccc23)cc1 |  |  |  |  | Activity [3]: 67%
